# Laboratory results: ChEMBL document CHEMBL1136108, “Benzoxazinones as PPARgamma agonists. part 1: SAR of three aromatic regions” (Bioorg Med Chem Lett, 2003)
# Columns and labels:
# [1] = biological target: T1, Peroxisome proliferator-activated receptor gamma (Homo sapiens) (UniProt P37231); assay: Agonist activity determined in peroxisome proliferator activated receptor gamma using PPAR gamma-Gal4 Luciferase cotransfection assay; format: functional
# T1 sequence (whole entry): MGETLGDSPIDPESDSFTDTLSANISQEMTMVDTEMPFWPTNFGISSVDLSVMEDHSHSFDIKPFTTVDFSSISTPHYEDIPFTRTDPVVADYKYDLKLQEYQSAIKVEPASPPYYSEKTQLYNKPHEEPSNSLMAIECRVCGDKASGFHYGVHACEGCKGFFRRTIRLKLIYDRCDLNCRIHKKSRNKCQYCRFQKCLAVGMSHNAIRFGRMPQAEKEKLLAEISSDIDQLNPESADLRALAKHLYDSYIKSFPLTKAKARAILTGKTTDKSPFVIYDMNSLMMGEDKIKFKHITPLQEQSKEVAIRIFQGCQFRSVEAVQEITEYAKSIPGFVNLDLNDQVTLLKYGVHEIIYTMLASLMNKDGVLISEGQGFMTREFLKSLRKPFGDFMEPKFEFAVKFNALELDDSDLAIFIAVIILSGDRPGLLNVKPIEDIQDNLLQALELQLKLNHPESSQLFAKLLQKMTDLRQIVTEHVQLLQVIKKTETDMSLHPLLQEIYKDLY
# Procedure, shortened: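 HEK293 cells grown in DMEM/F-12 with 10% FBS and glutamine, co-transfected (DMRIE-C) with PPARg-Gal4 receptor and Gal4-luciferase reporter DNA. Next day, medium switched to 5% charcoal-treated FBS; after 6 h cells seeded and incubated overnight at 37°C. Compound exposure 24 h at 37°C, 5% CO2; luciferase read by Steady-Glo. Values are the mean of two experiments.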
# [2] = biological target: T1, Peroxisome proliferator-activated receptor gamma (Homo sapiens); assay: Functional potency was determined in pooled human preadipocytes by measurement of PPARg aP2 gene induction; format: cell-based
# Procedure, shortened: (§1)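 Pooled human preadipocytes treated with compound. Induction of the aP2 gene was quantified by a branched DNA technique. EC50 values are the mean of two experiments.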
# [3] = Half life period in human hepatic S9 fraction was determined; format: ADME, subcellular; conditions: liver S9 fraction
# [4] = Half life period in human liver microsome was determined; format: ADME; conditions: liver microsomes
# Rattus norvegicus [5] = assay: Oral bioavailability after administration (30 mg/kg) in rat; good; format: ADME, organism-based; conditions: in vivo
# [6] = Half life period after administration (30 mg/kg) in rat; format: ADME, organism-based; conditions: in vivo
# Rattus norvegicus [7] = assay: Area under curve (AUC0-24 h) after administration (30 mg/kg) in rat; format: ADME, organism-based; parameters: dose 30 mg/kg, time < 24 hr; conditions: in vivo
# Mus musculus = assay: Decrease in plasma glucose in db/db mice after 5 days of 30 mg/kg oral administration; format: functional
# [8] = biological target: T1, Peroxisome proliferator-activated receptor gamma (Homo sapiens); assay: PPAR gamma mediated aP2 gene induction in pooled human preadipocytes; format: functional, cell-based; procedure, shortened: as §1
Structure (SMILES),Activity [1],Activity [2],other results
O=C(O)c1ccccc1OCCC1Oc2ccccc2N(Cc2ccc(Cl)cc2)C1=O (stereo not drawn),> 5 µM,> 10 µM,
O=C(O)Cc1ccccc1OCCC1Oc2ccccc2N(Cc2ccc(Cl)cc2)C1=O (stereo not drawn),1.3 µM,2.1 µM,half-life [3]: > 0.833 h; half-life [4]: > 0.833 h; F (Rattus norvegicus [5]): Active; half-life [6]: 20 h; AUC (Rattus norvegicus [7]): 308 µM·h; Glucose level (Mus musculus): 27%
O=C(O)CCc1ccc(OCCC2Oc3ccccc3N(Cc3cccc(Cl)c3)C2=O)cc1 (stereo not drawn),,,Fold induction [8]: 3.6
O=C(O)Cc1ccccc1OCCC1CN(Cc2ccc(Cl)c(Cl)c2)c2ccccc2O1 (stereo not drawn),> 5 µM,> 10 µM,
O=C(O)Cc1ccc(OCCC2Oc3ccccc3N(Cc3cccc(Cl)c3)C2=O)cc1 (stereo not drawn),,,Fold induction [8]: 3.2
CC(=O)c1ccc2c(c1)OC(CCOc1ccccc1CC(=O)O)C(=O)N2Cc1ccc(Cl)cc1 (stereo not drawn),1.8 µM,6.2 µM,
O=C(O)Cc1ccccc1OCCC1Oc2ccccc2N(CCc2ccc(Cl)c(Cl)c2)C1=O (stereo not drawn),> 5 µM,> 10 µM,
COc1ccc(CN2C(=O)C(CCOc3ccccc3CC(=O)O)Oc3ccccc32)cc1 (stereo not drawn),0.52 µM,5.4 µM,
O=C(O)Cc1ccccc1OCCC1Oc2ccccc2N(Cc2ccc3c(c2)OCO3)C1=O (stereo not drawn),1.1 µM,4.4 µM,
O=C(O)Cc1ccccc1OCCC1Oc2ccccc2N(Cc2cccc(Cl)c2)C1=O (stereo not drawn),1.9 µM,2.4 µM,Fold induction [8]: 6.2
O=C(O)Cc1ccccc1OCCC1Oc2ccccc2N(c2ccc(Cl)c(Cl)c2)C1=O (stereo not drawn),0.57 µM,5.9 µM,
O=C(O)CCc1ccccc1OCCC1Oc2ccccc2N(Cc2ccc(Cl)cc2)C1=O (stereo not drawn),> 5 µM,> 10 µM,
O=C(O)Cc1ccccc1OCCC1Oc2ccc(C(=O)O)cc2N(Cc2ccc(Cl)cc2)C1=O (stereo not drawn),> 5 µM,> 10 µM,
CN(CCOc1ccc(CC2SC(=O)NC2=O)cc1)c1ccccn1 (stereo not drawn),,0.12 µM,
Cc1ccc2c(c1)OC(CCOc1ccccc1CC(=O)O)C(=O)N2Cc1ccc(Cl)cc1 (stereo not drawn),2.1 µM,4.2 µM,
O=C(O)Cc1ccccc1OCCC1Oc2ccccc2N(Cc2ccccc2)C1=O (stereo not drawn),> 5 µM,4.6 µM,
O=C(O)Cc1ccccc1OCCC1Oc2cc(F)ccc2N(Cc2ccc(Cl)cc2)C1=O (stereo not drawn),> 5 µM,> 10 µM,
O=C(O)Cc1ccccc1OCCC1Oc2ccccc2N(Cc2ccc(C(F)(F)F)cc2)C1=O (stereo not drawn),0.5 µM,0.51 µM,
O=C(O)Cc1ccccc1OCCC1Oc2ccccc2N(Cc2ccc(F)cc2)C1=O (stereo not drawn),1.1 µM,3.2 µM,
Cc1ccc(CN2C(=O)C(CCOc3ccccc3CC(=O)O)Oc3ccccc32)cc1 (stereo not drawn),2 µM,5 µM,
O=C(O)CCc1cccc(OCCC2Oc3ccccc3N(Cc3cccc(Cl)c3)C2=O)c1 (stereo not drawn),,,Fold induction [8]: 5.6
O=C(O)Cc1ccccc1OCCC1Oc2cc3ccccc3cc2N(Cc2ccc(Cl)cc2)C1=O (stereo not drawn),> 5 µM,> 10 µM,
O=C(O)Cc1ccccc1OCCC1Oc2ccccc2N(Cc2ccc(Cl)c(Cl)c2)C1=O (stereo not drawn),0.96 µM,2.6 µM,
O=C(O)Cc1cccc(OCCC2Oc3ccccc3N(Cc3ccc(Cl)cc3)C2=O)c1 (stereo not drawn),> 5 µM,> 10 µM,
COc1ccc2c(c1)N(Cc1ccc(Cl)cc1)C(=O)C(CCOc1ccccc1CC(=O)O)O2 (stereo not drawn),1.8 µM,6 µM,
O=C(O)Cc1ccccc1OCCC1Oc2ccccc2N(Cc2ccc(F)c(F)c2)C1=O (stereo not drawn),0.59 µM,1.3 µM,
O=C(O)Cc1cccc(OCCC2Oc3ccccc3N(Cc3cccc(Cl)c3)C2=O)c1 (stereo not drawn),> 5 µM,> 10 µM,Fold induction [8]: 5.5
